Laboratory results taken from the EternaBench riboswitch data.

Test system: MS2 coat protein
Assay: apparent Kd, MS2 coat protein; higher = weaker binding; RNA-MaP array; FMN 200 µM where present
Method in brief: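 Binding was read on Illumina sequencing-chip clusters where stalled E. coli RNA polymerase had transcribed each design. A titration of SNAP-549-labelled MS2 coat protein began at 0.7 or 1.5 nM and doubled to 3 µM, once without ligand and once with constant ligand, in 100 mM Tris-HCl pH 7.5, 80 mM KCl, 4 mM MgCl2, BSA, DTT, yeast tRNA and Tween-20. The apparent Kd is the median of filtered per-cluster binding-curve fits, based on green signal normalised to red-channel RNA signal and control-cluster median Fmax.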

[1] = designed as: OFF switch for flavin mononucleotide, no ligand
[2] = ligand present: flavin mononucleotide, designed as: OFF switch for flavin mononucleotide
[3] = designed as: ON switch for flavin mononucleotide, no ligand
[4] = ligand present: flavin mononucleotide, designed as: ON switch for flavin mononucleotide

| Sequence | apparent Kd [1] [nM] | apparent Kd [2] [nM] | apparent Kd [3] [nM] | apparent Kd [4] [nM] |
| --- | --- | --- | --- | --- |
| GAGUAGAUCCGAGGAUAUACAAUCCGGAAACGGUACAUGAGGAUCACCCAUGUAGAAGGCGGAUCUACAGGUACUAAAGUACCC | 5.73 | 8.11 |  |  |
| CCGAUGGUAUACUAGGAUAUGGGCGCCCUUACAUGAGGAUCACCCAUGUUUACACAAAUCCGCGGCCAGAAGGAGUUCAUGGGAG |  |  | 184 | 133 |
| AGAGCCUCGUGAGGAUAUACAUGAGGAUCACCCAUGUAAAUGAAAGAUAACGAGGAAACUCGAAUGUAGAAGGCACGAGGCUCA | 24.4 | 182 |  |  |
| AGUAAGAUGCAGAAGGUGUCAGCUAGAGCUACGACAUGAGGAUCACCCAUGUACUAGAAACAGUACAAGGAUAUGCAUCUUACA |  |  | 80.2 | 8.27 |
| UAUUUGUCAGGAUAUGAGUCGUAGAACAAUAGUACUACGUCUCAGAAGGGACAUGAGGAUCACCCAUGUGCCUC | 25.5 | 217 |  |  |
| GUACUGUAGUGAGGAUAUACGAGUUCGAUAGAACGGCGAUCCAUAUAUACAUGAGGAUCACCCAUGUAGAAGGCACUUCAGUAC | 7.69 | 100 |  |  |
| AGCACGAAAGUGCAACGAUGUACGAGAAGGACAUGAGGAUCACCCAUGUAUGCAGUAACUGCUAUGUAGGAUAUCGUACAUCGA | 7.57 | 9.94 |  |  |
| AGCUGACAAGGAUAUACUCGGGAUGCUAGUCGCGCAGAAGCACAUGAGGAUCACCCAUGUAGAAGGUGUCAGAA | 158 | 83.2 |  |  |
| AAAGAGCGAGGAUAUACAUGAGGAUCACCCAUGUGAAGAUGCAUGGUCUGAACGUCUGGUAGAAGGCGUAUGAA | 161 | 182 |  |  |
| UCAAGAAGGCAGAAGGGUCCUCACAUGAGGAUCACCCAUGUAGAUAUGGAUAGGAUAUGUCUAGAGAAGUGUUGCUCUAAGGGU |  |  | 1050 | 159 |
| CUGAGCCUAGGAUAUACUGGCUGUAAGCUUGAUGCCUGCACACAUGAGGAUCACCCAUGUAGAAGGAGGCCAGG | 17.2 | 21.1 |  |  |
| GUAGCAUACGGAGGAUAUGUAGGAUCCACAUGAGGAUCACCCAUGUUAAGGACAGAAGGCCGUAUGCUACAAGAGCGAAAGCUC |  |  | 10.6 | 12.3 |
| GAUAGAGAGCAGGAUAUCUUGGGUAAGUAUCGUAGAGAAGGGCUCACAUGAGGAUCACCCAUGUGGUCCAAGAU | 14.2 | 32.6 |  |  |
| AUACAUGAGGAUCACCCAUGUAAUUAAUUAAUUAAUAAGAUCUAGGAUAUCAGCUCGAUUAGAGCUGAGAAGGAGAUCACAUGU |  |  | 24.2 | 14.6 |
| UUUCGGUGGCUGGAGGAUAUCCUGGUUGUUACAUGAGGAUCACCCAUGUGCCGCGCGGUGCGCUGGGAGAAGGCCGGCGGCCCUU |  |  | 37.7 | 16.1 |
| AUACCACGAGGAUAUCGUCUAUUUUACAUGAGGAUCACCCAUGUUAUCUUUGUAAUGUUUCGAGAAGGCGUGUUUU | 34.2 | 23.9 |  |  |
| UGGUACAUGGGAGGAUAUCAUGUAUUCACAUGAGGAUCACCCAUGUCGAUGGAGACAUCGGAGAUUGAGAAGGCCCAUGUACCU |  |  | 1270 | 46.9 |
| UCACUUCGUGAGGAUAUGCAAGGACUAUGACUGGUAGAAGGCACGACAUGAGGAUCACCCAUGUCUGUGGGUCC | 17 | 18.3 |  |  |
| AGCUAAAACGAAGGAUAUACAAACAUGAGGAUCACCCAUGUAUACAUGAUUUAUUGUGAUCACAUGUAGAAGGUCGUACUAACA |  |  | 958 | 225 |
| CAGCGAAAGUAGAAGGCAGUACUGAUACAGUACUGAGGAUAUACAUGAGGAUCACCCAUGUACUUCAGCUGGAAAUAAAUAAAA | 5.59 | 6.32 |  |  |
| GGAUAGGACACAGGAUAUACGUGCUAGAGAUACUAGCAAAAUUUCCUCACAUGAGGAUCACCCAUGUAGAAGGCUGUCCUAUCG | 6.15 | 5.95 |  |  |
| UUUUUGUCAGGAUAUGAUUAGAUCUACUUUUGUAGAUCUAAUCAGAAGGGACAUGAGGAUCACCCAUGUAGUUU | 37.2 | 152 |  |  |
| AAGAGAAAAGCAGGAUAUCUAUUGGCUCCUUAACAUGAGGAUCACCCAUGUAGAGAAGGGCUAAGACCGACUCUUCGGAGUUGA | 7.07 | 20.6 |  |  |
| CCAGAGGUCACAGGAUAUGACUUGUCCAAUUAGUCAGAAGGGUGAAUCACAUUAUGUAUACAUGAGGAUCACCCAUGUCCUACG |  |  | 214 | 1040 |
| UGGUCAUGAUCAGGAUAUUAACAUGGGCUACAUUAAGAAGGGAUAGUGAGAUACGAACUGAACAUGAGGAUCACCCAUGUUGUU |  |  | 240 | 104 |
| AACAGGACAGGAUAUACAUGAGGAUCACCCAUGUGAGAAUUAAGUAGAUUGCCACAGAGUAGAAGGGUCCUGGA | 66.6 | 91.2 |  |  |
| CUUCUGUCAGGAUAUGCGAAUCACCACUAGGUCAGUGGUGAGCAGAAGGGACAUGAGGAUCACCCAUGUAAAGU | 37 | 166 |  |  |
| UUAAAUAGUGUGAGGAUAUGCUGGUCCUUGGAUCAGCAGAAGGCACAUGAGGAUCACCCAUGUAGUUAAUUUUA | 39.9 | 253 |  |  |

| Sequence | apparent Kd [1] [nM] | apparent Kd [2] [nM] | apparent Kd [3] [nM] | apparent Kd [4] [nM] |
| --- | --- | --- | --- | --- |
| UGCUAGAACCUAGGAUAUCCUGGGUUGGUGGUGCUUGAUGACCGGACAUGAGGAUCACCCAUGUAGGAGAAGGAGGUUGUUAAG | 60.6 | 112 |  |  |
| AUCCAGCGAGGAUAUACUUUGAUUUUUUCGUUUUGUCUCGAACAUGAGGAUCACCCAUGUAGAAGGUGCUUCAC | 67.1 | 59.8 |  |  |
| GGGCCGUUGCAGAAGGCCGGCGGGCUUGGCGCCGGAGGAUAUGCAUGUGCACAUGAGGAUCACCCAUGUGCCAGCCCGGAGGGA |  |  | 6.56 | 5.9 |
| GUGCACAUUCGAGGAUAUCGGAGAGAGAUCCUUCGAGAAGGCGAUUCAUGCUGUAUUAUUCUGGACAUGAGGAUCACCCAUGUG |  |  | 230 | 101 |
| GGUCCACAUGAGGAUCACCCAUGUUAGGAUAUCUCGUCCGAGCAGUUAUGGGCCGGGCAGAGAAGGAAUGUGAA | 30.3 | 26.6 |  |  |
| AAGUCUGGACGAGGAUAUCAGCUGUAACUGGCGUCAACAUGAGGAUCACCCAUGUUGCUAUAGGGUGAGAAGGCGUUUGGGCAA |  |  | 24.1 | 19.5 |
| CGGGAAGUCGUAGGAUAUGGUGAUGUACAUGAGGAUCACCCAUGUCCGUCUUCUCUCACAAGAUGCCAGAAGGACGACUUCCGG |  |  | 766 | 103 |
| UCGGAAUUCAAGAAGGACAUGAGGAUCACCCAUGUAGGAUAUUGACCCGAAUUGUGGGUUUUGCUGAUGCACUUCCCGAGGACA |  |  | 147 | 11.6 |
| UUUUUACAUGAGGAUCACCCAUGUCAGGAUAUGGUUAUAUUUUAUUAUUUUAUUUUUUCCAGAAGGGACUAUUA | 343 | 162 |  |  |
| CAUUUCAUGUCAGGAUAUCCGCGCAGCUUCACGCACGAUAUAAGGGAGCUUGGAGAAGGGACAUGAGGAUCACCCAUGUGCCUC | 10.9 | 26 |  |  |
| CUUUUGUGAGGAUAUCAGUAGUAAAAAAAUAAAUUUACUACUGAGAAGGCACAUGAGGAUCACCCAUGUUCCUC | 42.2 | 296 |  |  |
| ACGUGUUAUACAGGAUAUGUAUAGGAAUAAUCAUACAGUUAUUAAUUAAUGACAGAAGGGUAAACAUGAGGAUCACCCAUGUCA | 546 | 390 |  |  |
| AAGGUACGAGGAUAUACAUAGAUACAGACACAUGUGCAUGUACAUGAGGAUCACCCAUGUAGAAGGCGUAUAUA | 30.2 | 110 |  |  |
| GGAUGACAAAGUCAUCCAUUACGAACAUGAGGAUCACCCAUGUAGGAUAUGCAACUCAAAGAGUUGCAGAAGGACAUGUGUCUU | 29.6 | 146 |  |  |
| UCACAGUGUCGUUAUCCGUAGCGAACAUGAGGAUCACCCAUGUAGGAUAUGUUAUUAAACUAAUAACAGAAGGACGUUGGUCUC | 83.2 | 530 |  |  |
| GGACGUCACAUCUACAUGAGGAUCACCCAUGUCAAAAGACAUGAGGAUAUGCAUCCUAAUUGGAUGCAGAAGGCAUGGACGUCC |  |  | 1200 | 70.2 |
| UCUUUACAUGAGGAUCACCCAUGUGAGGAUAUGGAUUCGCUGGCCGUAGCCAGUGGAUCCAGAAGGCGCGUGAU | 74.7 | 64.9 |  |  |
| UUGAACAUAGGAUAUAGUUGUUUGUACAUGAGGAUCACCCAUGUUAGGGAUGUUUUGUUUCUAGAAGGAUGUUGAU | 170 | 80.3 |  |  |
| UGGUUGUGUGUCAGGAUAUGGUCUGGUGUUUCGGGCUAGAAGGGACAUGAGGAUCACCCAUGUGGCUGGCGGGU | 262 | 439 |  |  |
| GAGGUAUUCGUAGGAUAUCCGUCGCCACCGUGUGGAGAAGGACGAACAUGAGGAUCACCCAUGUAUCAUGGUGUGGACGCUUUC | 71.5 | 82.8 |  |  |
| AAAUAAACUACCAAGAUAUCCUCACAUGAGGAUCACCCAUGUCAGGAUAUUUGUCCUAAAAGGACAGAGAAGGGACGUGGUAGA | 6.24 | 14.8 |  |  |
| GCGGAGUGAGGAUAUCCAAUUUAACGUACCAAUUAGGUACGGGAGAAGGCACAUGAGGAUCACCCAUGUACCGC | 72.4 | 53.5 |  |  |
| AUCAGCUCGUCAGGAUAUACGUCACUGCGUCAGCAAUGUGGUAAGAUCACAUGAGGAUCACCCAUGUAGAAGGGACGAGCUGAU | 29.9 | 289 |  |  |
| UUAUGCUGAGAGAAGGUUCAAACUACAUAUUGCAUACAUGAGGAUCACCCAUGUUGGUGAAUAAGAAAGGAUAUUUUACUGUAU | 86.6 | 63.1 |  |  |
| GGAUAGGACAGAGGAUAUACGUGAUAGAGAUACUAGCAAAAUUUCCUCACAUGAGGAUCACCCAUGUAGAAGGCUGUCCUAUCG | 310 | 115 |  |  |
| GGACCAUAUCAGGAUAUGACUAGCUUCGGCUAGUCAGAAGGGAUGACAUGAGGAUCACCCAUGUGAUCAGGUCC | 42.1 | 50.5 |  |  |
| UCUAGACAUGAGGAUCACCCAUGUGAGGAUAUGAUGCGAUCGUCGAAAGACGAUAGCAUCAGAAGGCACGUAUG | 65.1 | 113 |  |  |
